Test results reported in ChEMBL document CHEMBL2440020, “Design, Synthesis, and Anti-leukemic Activity of Stereochemically Defined Constrained Analogs of FTY720 (Gilenya)” (ACS Med Chem Lett, 2013).
The source made the active and inactive calls. No cut-off for these calls is given here.

Legend:
Assay type in all cases: functional, cell-based
[1] = Cytotoxicity against BCR-ABL fusion protein 190 expressing mouse bone marrow cells after 72 hrs by vital dye exclusion/flow cytometric analysis; settings: Bone marrow cell
Procedure, shortened: (§1)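 Viability of human leukaemia and prostate cancer lines, and of murine bone marrow cells expressing BCR-Abl p190, was scored by vital dye exclusion and flow cytometry after 72 h of exposure. IC50 values are given as means with SEM and were compared with the reference control by two-tailed t-test.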

CCRF-CEM = assay: Cytotoxicity against Ph-negative human CCRF-CEM cells after 72 hrs by vital dye exclusion/flow cytometric analysis; procedure, shortened: as §1
BV-173 = assay: Cytotoxicity against Ph-positive human BV173 cells after 72 hrs by vital dye exclusion/flow cytometric analysis; settings: BV-173, 72 h; procedure, shortened: as §1
[2] = Cytotoxicity against Ph-positive human SUP-B15 cells after 72 hrs by vital dye exclusion/flow cytometric analysis; settings: SUP-B15, 72 h; procedure, shortened: as §1
[3] = Downregulation of 4F2hc surface expression in Ph-positive human SUP-B15 cells at 10 uM after 72 hrs by vital dye exclusion/flow cytometric analysis
SUP-B15 = assay: Cytotoxicity against Ph-positive human SUP-B15 cells at 0.1 to 10 uM after 72 hrs by vital dye exclusion/flow cytometric analysis
NALM-6 = assay: Cytotoxicity against Ph-negative human NALM6 cells after 72 hrs by vital dye exclusion/flow cytometric analysis; settings: NALM-6, 72 h; procedure, shortened: as §1
DU-145 = assay: Cytotoxicity against human DU145 cells after 72 hrs by vital dye exclusion/flow cytometric analysis; settings: DU-145, 72 h; procedure, shortened: as §1
PC-3 = assay: Cytotoxicity against human PC3 cells after 72 hrs by vital dye exclusion/flow cytometric analysis; settings: PC-3, 72 h; procedure, shortened: as §1
[4] = Cytotoxicity against Ph-negative human BLIN-1 cells after 72 hrs by vital dye exclusion/flow cytometric analysis; procedure, shortened: as §1

SMILES	IC50 [1] [µM]	IC50 (CCRF-CEM) [µM]	IC50 (BV-173) [µM]	IC50 [2] [µM]	Activity [3]	Activity (SUP-B15)	IC50 (NALM-6) [µM]	IC50 (DU-145) [µM]	IC50 (PC-3) [µM]	IC50 [4] [µM]
CCCCCCCCc1ccc(CO[C@H]2CN[C@@H](CO)C2)cc1	4	8.1	9.7	8.3						
CCCCCCCCc1ccc(CO[C@H]2CCNC2)cc1					Active	Active				
CCCCCCCCc1ccc(CCC(N)(CO)CO)cc1 [FINGOLIMOD]	3.3	6.8	6.3	6.8			9.6	6.5	9.8	5.5
CCCCCCCCc1ccc(CO[C@@H]2CN[C@H](CO)C2)cc1	8.4	11.6	13.8	16.7						
CCCCCCCCc1ccc(CO[C@H]2CN[C@H](CO)C2)cc1	5.7	11	10.4	7.7			15	10.8	14.3	7.5
CCCCCCCCc1ccc(CO[C@@H]2CN[C@@H](C)C2)cc1					Active	Active				
CCCCCCCCc1ccc(CO[C@@H]2CN[C@@H](CO)C2)cc1	0.5	8.2	3.8	2			13.5	15.1	13.5	6.9
CCCCCCCCc1ccc(CO[C@H]2CN[C@H](C)C2)cc1					Active	Active				
CCCCCCCCc1ccc(CO[C@@H]2CCN[C@H]2CO)cc1						inactive				
CCCCCCCCc1ccc(CO[C@@H]2CCNC2)cc1					Active	Active				
CCCCCCCCc1ccc(CO[C@@H]2CN[C@@H](COC)C2)cc1					Active	Active				
